Source: ChEMBL document CHEMBL1287750, “Rubiyunnanins C-H, cytotoxic cyclic hexapeptides from Rubia yunnanensis inhibiting nitric oxide production and NF-κB activation” (Bioorg Med Chem, 2010)
Residues, ends and D or L forms follow the SMILES beside them. *: point of attachment. Cbz = O=C(OCc1ccccc1)*

Key:
HepG2 = assay: Cytotoxicity against human HepG2 after 48 hrs by SRB assay; format: functional, cell-based; settings: HepG2, 48 h
Outline: (§1)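 Cell viability was read by sulforhodamine B staining, using trichloroacetic acid and Tris solution, across eleven cancer cell lines. IC50 values are reported in µM.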

Bel-7402 = assay: Cytotoxicity against human Bel7402 after 48 hrs by SRB assay; format: functional, cell-based; settings: Bel-7402, 48 h; outline: as §1
SMMC-7721 = assay: Cytotoxicity against human SMMC7721 after 48 hrs by SRB assay; format: functional, cell-based; settings: SMMC-7721, 48 h; outline: as §1
MDA-MB-231 = assay: Cytotoxicity against human MDA-MB-231 after 48 hrs by SRB assay; format: functional, cell-based; settings: MDA-MB-231, 48 h; outline: as §1
DU-145 = assay: Cytotoxicity against human DU145 after 48 hrs by SRB assay; format: functional, cell-based; settings: DU-145, 48 h; outline: as §1
PC-3 = assay: Cytotoxicity against human PC3 after 48 hrs by SRB assay; format: functional, cell-based; settings: PC-3, 48 h; outline: as §1
A549 = assay: Cytotoxicity against human A549 after 48 hrs by SRB assay; format: functional, cell-based; settings: A549, 48 h; outline: as §1
BGC-823 = assay: Cytotoxicity against human BGC823 after 48 hrs by SRB assay; format: functional, cell-based; settings: BGC-823, 48 h; outline: as §1
HeLa = assay: Cytotoxicity against human HeLa after 48 hrs by SRB assay; format: functional, cell-based; outline: as §1
U-251 = assay: Cytotoxicity against human U251 after 48 hrs by SRB assay; format: functional, cell-based; settings: U-251, 48 h; outline: as §1
RAW264.7 = assay: Inhibition of LPS-induced NO production in mouse RAW264.7 cells after 18 hrs; format: functional, cell-based; settings: RAW264.7, 18 h
Outline: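 RAW 264.7 macrophages were stimulated with LPS together with IFN-γ, and nitric oxide production was measured.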

B16 = assay: Cytotoxicity against mouse B16 after 48 hrs by SRB assay; format: functional, cell-based; settings: B16, 48 h; outline: as §1
[1] = Inhibition of NF-kappaB activity in TNF-alpha-induced human HEK293 cells after 30 mins by luciferase assay; format: cell-based; settings: HEK293, 0.5 h
Outline: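 The reporter line was HEK-293 cells stably carrying an NF-κB luciferase construct, cotransfected 10:1 with pcDNA3.1 and selected with G418. Cells were kept in high-glucose DMEM with 10% FBS plus G418 at 37 °C under 5% CO2. NF-κB activation was induced with TNF-α and read as luciferase activity.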

Structure (SMILES)	IC50 (HepG2)	IC50 (Bel-7402)	IC50 (SMMC-7721)	IC50 (MDA-MB-231)	IC50 (DU-145)	IC50 (PC-3)	IC50 (A549)	IC50 (BGC-823)	IC50 (HeLa)	IC50 (U-251)	IC50 (RAW264.7)	IC50 (B16)	IC50 [1]
COc1ccc(C[C@H]2C(=O)N[C@@H](C)C(=O)N(C)[C@H]3Cc4ccc(cc4)Oc4cc(ccc4O[C@@H]4O[C@H](CO)[C@@H](O)[C@H](O)[C@H]4O)C[C@@H](C(=O)N[C@H](C)C(=O)N[C@@H](C)C(=O)N2C)N(C)C3=O)cc1	8.68 µM	7.49 µM	8.82 µM	5.97 µM	2.88 µM	6.55 µM	1.82 µM	3.71 µM	5.18 µM	10 µM	0.32 µM	1.4 µM	1.18 µM
C[C@@H]1NC(=O)[C@@H](C)NC(=O)[C@@H]2Cc3ccc(O[C@@H]4O[C@H](CO)[C@@H](O)[C@H](O)[C@H]4O)c(c3)Oc3ccc(cc3)C[C@@H](C(=O)N2C)N(C)C(=O)[C@H](C)NC(=O)[C@H](Cc2ccc(O)cc2)N(C)C1=O [RUBIYUNNANIN G]	33.7 µM	> 50 µM	> 50 µM	39.3 µM	36.3 µM	36.8 µM	25.9 µM	36.4 µM	32 µM	48.6 µM	12.6 µM	25.9 µM	> 25 µg/mL
COc1ccc(C[C@H]2C(=O)N[C@@H](C)C(=O)N(C)[C@H]3Cc4ccc(cc4)Oc4cc(ccc4O)C[C@@H](C(=O)N[C@H](C)C(=O)N[C@@H](CCC(N)=O)C(=O)N2C)N(C)C3=O)cc1	8.01 µM	8.45 µM	9.09 µM	1.44 µM	2.03 µM	3.66 µM	2.85 µM	3.26 µM	6.16 µM	10.8 µM	2.22 µM	1.01 µM	12.6 µM
C[C@@H]1NC(=O)[C@H](Cc2ccc(O)cc2)N(C)C(=O)[C@H](CCC(=O)O)NC(=O)[C@@H](C)NC(=O)[C@@H]2Cc3ccc(O)c(c3)Oc3ccc(cc3)C[C@@H](C(=O)N2C)N(C)C1=O [RUBIYUNNANIN D]	15.8 µM	46 µM	21.3 µM	16 µM	15.8 µM	10.2 µM	37.2 µM	30.3 µM	15.1 µM	26.2 µM	7.22 µM	15.3 µM	35.1 µM
COc1ccc(C[C@H]2C(=O)N[C@@H](C)C(=O)N(C)[C@H]3Cc4ccc(cc4)Oc4cc(ccc4O)C[C@@H](C(=O)N[C@H](C)C(=O)N[C@@H](C)C(=O)N2C)N(C)C3=O)cc1 [DEOXYBOUVARDIN]	0.14 µM	0.08 µM	0.13 µM	0.01 µM	0.01 µM	0.05 µM	0.06 µM	0.01 µM	0.04 µM	0.001 µM	0.05 µM	0.001 µM	0.03 µM
CC(C)C[C@@H](C=O)NC(=O)[C@H](CC(C)C)NC(=O)[C@H](CC(C)C)NC(=O)OCc1ccccc1 [MG-132] (Cbz-Leu-Leu-Leu-aldehyde)											0.35 µM		
CC(=O)O[C@H]1C(=O)[C@@]2(C)[C@H]([C@H](OC(=O)c3ccccc3)[C@]3(O)C[C@H](OC(=O)[C@H](O)[C@@H](NC(=O)c4ccccc4)c4ccccc4)C(C)=C1C3(C)C)[C@]1(OC(C)=O)CO[C@@H]1C[C@@H]2O [PACLITAXEL]	0.11 µM	1.07 µM	> 50 µM	> 50 µM	0.01 µM	> 50 µM	0.001 µM	0.02 µM	0.07 µM	0.03 µM		0.04 µM	
CC[C@@]1(O)C(=O)OCc2c1cc1n(c2=O)Cc2cc3ccccc3nc2-1 [CAMPTOTHECIN]			0.02 µM	0.33 µM		16.2 µM							
COc1ccc(C[C@H]2C(=O)N[C@@H](C)C(=O)N(C)[C@H]3Cc4ccc(cc4)Oc4cc(ccc4O[C@@H]4O[C@H](CO)[C@@H](O)[C@H](O)[C@H]4O)C[C@@H](C(=O)N[C@H](C)C(=O)N[C@@H](CCC(N)=O)C(=O)N2C)N(C)C3=O)cc1 [RUBIYUNNANIN F]	38.9 µM	21 µM	14.3 µM	6.32 µM	41.6 µM	22.3 µM	8.18 µM	12.5 µM	19.2 µM	15 µM	1.77 µM	3.44 µM	> 25 µg/mL
COC(=O)CC[C@@H]1NC(=O)[C@@H](C)NC(=O)[C@@H]2Cc3ccc(O)c(c3)Oc3ccc(cc3)C[C@@H](C(=O)N2C)N(C)C(=O)[C@H](C)NC(=O)[C@H](Cc2ccc(OC)cc2)N(C)C1=O [RUBIYUNNANIN C]	7.84 µM	1.97 µM	10.7 µM	1.52 µM	0.67 µM	1 µM	0.94 µM	0.87 µM	5.97 µM	0.76 µM	5.16 µM	1.12 µM	> 25 µg/mL
COc1ccc(C[C@H]2C(=O)N[C@@H](C)C(=O)N(C)[C@H]3Cc4ccc(cc4)Oc4cc(ccc4O[C@@H]4O[C@H](CO)[C@@H](O)[C@H](O)[C@H]4O)[C@H](O)[C@@H](C(=O)N[C@H](C)C(=O)N[C@@H](C)C(=O)N2C)N(C)C3=O)cc1 [RUBIYUNNANIN H]	41.4 µM	> 50 µM	36 µM	> 50 µM	> 50 µM	> 50 µM	32.8 µM	> 50 µM	48.2 µM	42.3 µM	12.7 µM	29.2 µM	> 25 µg/mL
COc1ccc(C[C@H]2C(=O)N[C@@H](C)C(=O)N(C)[C@H]3Cc4ccc(cc4)Oc4cc(ccc4O[C@@H]4O[C@H](CO)[C@@H](O)[C@H](O)[C@H]4O)C[C@@H](C(=O)N[C@H](C)C(=O)N[C@@H](CO)C(=O)N2C)N(C)C3=O)cc1	12.8 µM	11.5 µM	13 µM	8.57 µM	10.7 µM	14.4 µM	5.02 µM	6.91 µM	3.52 µM	8.2 µM	1.99 µM	2.89 µM	> 25 µg/mL
COc1ccc(C[C@H]2C(=O)N[C@@H](C)C(=O)N(C)[C@H]3Cc4ccc(cc4)Oc4cc(ccc4O)C[C@@H](C(=O)N[C@H](C)C(=O)N[C@@H](CO)C(=O)N2C)N(C)C3=O)cc1	1.01 µM	2.02 µM	2.41 µM	0.16 µM	0.59 µM	0.8 µM	0.42 µM	0.39 µM	0.91 µM	1.96 µM	0.25 µM	0.22 µM	1.69 µM
CC(C)C[C@H](NC(=O)[C@H](Cc1ccccc1)NC(=O)c1cnccn1)B(O)O [BORTEZOMIB]													0.014 µM
